Assay outcomes (PubChem BioAssay)
PRMT1 inh = inhibitors of human PRMT1; Q99873; recombinant PRMT1, activity-based probe fluorescence polarization; inhibition, % at 2.79 µM; actives 1.3% (n = 370,000); AID 652257;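 active = inhibition above about 21% made by adding two undisclosed values, limit read from the data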
ABHD4 inh = inhibitors of mouse ABHD4 | AID 720543 | purified mABHD4, FP-Rh probe fluorescence polarization | inhibition, % at 8.92 µM | actives 0.54% (n = 370,000);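 active = inhibition exceeding the mean over every tested compound plus 3 SD, cut at about 30% in these data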
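Test system: mABHD4 protein; Read-out basis: % inhibition; Incubation: 45 min + 60 min at 25 °C; Repeats: single replicate; Technique: fluorescence polarization with parallel and perpendicular emission, 525/598 nm; Compound: 8.92 µM, single dose; Benchmarks: full inhibition S159A mutant plus DMSO, zero as sample-well median.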
HTRA1 inhibitor = HTRA1 (human) protease inhibition. AID 504803. recombinant HTRA1, FP-rhodamine activity-based probe, fluorescence polarization. actives 0.5% (n = 340,000). inhibition, % at 5.96 µM; in the data active = inhibition above about 36%
JMJD2C inh = blocks human GASC-1 demethylase activity. GST-JMJD2C(1-420) H3K9me3 demethylation, DELFIA europium. actives 0.069% (n = 330,000). inhibition, % at 2.35 µM. Q9H3R0;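 active = more than half of a compound's replicate wells show inhibition beyond 50%, single wells judged on their own value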;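 note: signal counts dimethyl H3K9 product captured on neutravidin plate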
SIAE primary = human SIAE inhibition, primary screen; SIAE FP-Rh probe binding, fluorescence polarization; inhibition, % at 9.66 µM; actives 0.69% (n = 370,000); AID 1053197;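 active = inhibition above a cutoff: mean of compounds within the control limits plus 3 SD of those, cut at about 17% in these data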
Target sequence (Q9HAT2 whole entry, looked up): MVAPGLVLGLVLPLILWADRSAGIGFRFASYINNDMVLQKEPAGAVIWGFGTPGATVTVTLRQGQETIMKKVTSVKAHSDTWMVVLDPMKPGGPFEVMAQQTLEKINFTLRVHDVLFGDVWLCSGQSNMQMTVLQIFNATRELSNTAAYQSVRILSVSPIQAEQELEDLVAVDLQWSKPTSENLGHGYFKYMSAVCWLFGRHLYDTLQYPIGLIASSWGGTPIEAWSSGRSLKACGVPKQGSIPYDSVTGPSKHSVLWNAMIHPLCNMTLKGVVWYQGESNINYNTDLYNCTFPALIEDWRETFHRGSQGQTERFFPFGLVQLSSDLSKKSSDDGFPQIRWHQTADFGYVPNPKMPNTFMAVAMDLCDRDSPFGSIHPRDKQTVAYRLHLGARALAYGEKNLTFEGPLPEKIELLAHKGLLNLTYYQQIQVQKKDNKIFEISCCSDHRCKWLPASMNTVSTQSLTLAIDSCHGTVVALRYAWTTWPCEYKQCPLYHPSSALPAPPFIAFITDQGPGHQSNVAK
SIAE confirm = human SIAE inhibition, confirmation; shares compounds with SIAE primary; SIAE FP-Rh activity-based probe, fluorescence polarization; actives 13% (n = 2,300); inhibition, % at 9.66 µM; AID 1117263;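 active = mean inhibition of the replicates above the hit cutoff set in the primary screen, cut at about 17% in these data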;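 note: inhibitors lower polarization as more probe stays unbound to SIAE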
Large screens that a line does not name were inactive (follow-up assays come after a bar, where shown). A selection: hits, their analogues and other compounds. The true share with any hit is near 2.4%.

Cc1c(Cc2ccccc2)c(=O)n2c([nH]c3ccccc32)c1C#N	none
C=CCNc1nc(NCc2cccc(OC)c2)c2sc(-c3ccccc3)cc2n1	SIAE primary 20 (no result: HTRA1 inhibitor, JMJD2C inh) | SIAE confirm inactive
C=CCc1cccc(CNc2nc3ccccc3n2CCC)c1O	SIAE primary 19.4 | SIAE confirm inactive
Nc1[nH]c(C(=O)c2ccccc2)c(-c2ccccc2[N+](=O)[O-])c1C(=O)NCCc1c[nH]c2ccccc12	SIAE primary 18 (no result: HTRA1 inhibitor, JMJD2C inh) | SIAE confirm inactive
O=C(N/N=C/c1cc(Br)cc(Br)c1O)c1cccc(N2CCCC2=O)c1	SIAE primary 40.7 | SIAE confirm 19.9
COc1ccccc1CNC(=O)C1CCCN(S(C)(=O)=O)C1 (stereo unspecified)	SIAE primary 23 | SIAE confirm inactive
CCOc1ccc(Oc2c(Cl)c(Br)nn(Cc3cccc4ccccc34)c2=O)cc1	none (no result: HTRA1 inhibitor, JMJD2C inh)
Cc1cccc(N(CC(=O)N2CCCC2)S(=O)(=O)c2ccccc2)c1C	SIAE primary 22 | SIAE confirm inactive
COC(=O)C1=C(C(=O)OC)C2(OC1c1ccccc1C)C(=O)c1ccccc1C2=O (stereo unspecified)	SIAE primary 19 | SIAE confirm inactive
Nc1ncnc(Sc2ccccc2)c1[N+](=O)[O-]	none
C/C=C/C(=O)N1CC2(CC(c3cccc(NC(=O)CCCCC)c3)=NO2)C[C@H]1C(N)=O (stereo partly specified)	none (no result: PRMT1 inh, ABHD4 inh, HTRA1 inhibitor, SIAE primary)
NNC(=S)NC1CC2CC1C1C=CCC21 (stereo unspecified)	none
CCN(CC(=O)Nc1ccc(NC(C)=O)cc1)C(=O)Cc1cccc2ccccc12	none
CCCc1nc2ccc(Cl)cn2c1Cc1ccc(C)cc1	SIAE primary 18 (no result: HTRA1 inhibitor, JMJD2C inh) | SIAE confirm inactive
COCCCNc1cc(C)nc2ccccc12	none
COc1cccc(OCC(=O)NNC(=O)c2ccc3ccccc3c2O)c1	SIAE primary 19 | SIAE confirm inactive
Cc1ccc(P(=O)(CO)c2ccc(C)cc2)cc1	none
C=CCOc1ccc(C2NC(=S)NC3=C2CCc2ccccc23)cc1 (stereo unspecified)	none
COC(=O)C1C(=O)c2c(n[nH]c2C)CC1(C)C (stereo unspecified)	SIAE primary 19 | SIAE confirm inactive
CC(OC(=O)c1ccc(Cl)nc1)C(=O)N1CCc2ccccc21 (stereo unspecified)	SIAE primary 18.7 | SIAE confirm inactive
COc1ccccc1NC(=O)c1ccc(-n2ccnc2)c([N+](=O)[O-])c1	SIAE primary 24 | SIAE confirm inactive
NC(=O)CC(NC(=O)Cc1ccc(Cl)cc1)c1ccc(NC2CCCCC2)c([N+](=O)[O-])c1 (stereo unspecified)	SIAE primary 20 | SIAE confirm inactive
COc1ccc(-n2nnnc2C2c3ccccc3C(=O)N2C2CCN(Cc3ccccc3)CC2)cc1 (stereo unspecified)	SIAE primary 21 (no result: HTRA1 inhibitor, JMJD2C inh) | SIAE confirm inactive
COc1ccc(N=C(N)NC(=O)OCc2ccccc2)cc1	none (no result: HTRA1 inhibitor, JMJD2C inh)
COc1cc(NC(=O)c2ccccc2F)c(OC)cc1NC(=O)CN1CCOCC1	SIAE primary 17.1 | SIAE confirm inactive
COc1ccccc1NC(=S)N/N=C/c1ccc(O)cc1	SIAE primary 19 | SIAE confirm inactive
O[C@@H]1[C@@H](O)[C@H](n2c3ccc(Cl)cc3c3ccc4c5cc(Cl)ccc5[nH]c4c32)OC[C@H]1O	none (no result: HTRA1 inhibitor, JMJD2C inh)
CCOC(=O)[C@@]12CN(C(=O)OC(C)(C)C)CC=C1N(Cc1ccc(OC)cc1)C(=O)[C@H]2CC(=O)NCc1ccc(C)o1	none (no result: HTRA1 inhibitor, JMJD2C inh)
CCCn1c(Nc2ccccc2C)nc2ccccc21	SIAE primary 37.5 | SIAE confirm inactive
Cc1cccc[n+]1C1C(c2ccc([N+](=O)[O-])cc2)C(C#N)=C(C(=C=[N-])C#N)NC1(O)C1CC1 (stereo unspecified)	SIAE primary 40 | SIAE confirm inactive
COC(=O)[C@]12C[C@H](CC(=O)N3CCCC3)C(=O)N(Cc3ccc(Cl)cc3Cl)C1=C[C@H](C(C)C)O[C@@H]2C1CC1	none (no result: HTRA1 inhibitor, JMJD2C inh)
COC(=O)[C@]12C[C@H](CC(=O)NCCc3ccccc3OC)C(=O)N(CCc3ccc(OC)c(OC)c3)C1=C[C@H](COCc1ccccc1)O[C@@H]2C	none (no result: HTRA1 inhibitor, JMJD2C inh)
O=C(C1CCC(CNc2nc(=S)[nH]c3ccccc23)CC1)N1CCN(c2ccc(F)cc2)CC1 (stereo unspecified)	SIAE primary 20 | SIAE confirm inactive
Oc1ccc2ccccc2c1C=Nc1ccccc1Br	none
Cc1cc(C)nc(SCC(=O)NN=Cc2ccc(C)o2)n1	SIAE primary 18 (no result: JMJD2C inh) | SIAE confirm inactive
Nc1[nH]c(C(=O)c2ccccc2)c(-c2ccccc2Br)c1C(=O)NCCc1c[nH]c2ccccc12	SIAE primary 19 (no result: HTRA1 inhibitor, JMJD2C inh) | SIAE confirm inactive
O=C(Cn1nnc2ccccc21)OCC(=O)c1ccccc1	SIAE primary 19 | SIAE confirm inactive
O=C(NNC(=O)C1CC1c1ccccc1)c1cccc([N+](=O)[O-])c1 (stereo unspecified)	SIAE primary 18.1 | SIAE confirm inactive
COc1ccc(NC(=O)Nc2nc(C(N)Cc3ccc(C(F)(F)F)cc3)cs2)cc1 (stereo unspecified)	SIAE primary 29 (no result: HTRA1 inhibitor, JMJD2C inh) | SIAE confirm inactive
Cc1ccc(NS(=O)(=O)c2cc([N+](=O)[O-])ccc2NNC(=S)Nc2cc(C)ccc2C)c(C)c1	SIAE primary 31 | SIAE confirm inactive
COc1ccc(NS(=O)(=O)c2cc([N+](=O)[O-])ccc2NN=Cc2ccccc2OCC(=O)O)cc1	none
Cc1ccc(S(=O)(=O)NC(=O)c2cc(C)n(C3CC3)c2C)cc1	SIAE primary 24 | SIAE confirm inactive
CCOc1cc(/C=N/N=C(N)N)ccc1OCc1ccc(Cl)cc1	none
C#CCONC(=O)c1cc(OCC(F)(F)F)ccc1OCC(F)(F)F	SIAE primary 18 | SIAE confirm inactive
O=C(NCc1ccccc1)C(c1ccncc1)n1c(=O)c(-c2ccco2)nc2ccccc21 (stereo unspecified)	none (no result: HTRA1 inhibitor, JMJD2C inh)
Fc1cccc(CNC(=S)OC2CCC23CCC(c2ccccc2)CC3)c1 (stereo unspecified)	none (no result: HTRA1 inhibitor, JMJD2C inh)
COc1ccc(N2CCN(C(=O)c3ccccc3F)CC2)c([N+](=O)[O-])c1	none
CC(C)C[C@H](NC(=O)CC[C@H]1O[C@@H](n2ccc(=O)[nH]c2=O)[C@H](O)[C@@H]1O)C(=O)O	none (no result: HTRA1 inhibitor, JMJD2C inh)
CC(C)CSc1ncccc1-c1nc2ccccc2[nH]1	none (no result: HTRA1 inhibitor, JMJD2C inh)
CCN(CC(=O)Nc1ccc(NC(C)=O)cc1)C(=O)c1cccc2ccccc12	SIAE primary 17.8 | SIAE confirm inactive
COC(=O)[C@H](CC(C)C)N1Cc2nnn(CC3CCCCC3)c2-c2ccccc2S1(=O)=O	none (no result: HTRA1 inhibitor, JMJD2C inh)
COCCNc1nc(Nc2ccccc2Cl)c2sccc2n1	none (no result: HTRA1 inhibitor, JMJD2C inh)
C/C(=N\NC(=S)NCCc1ccccc1)c1ccc(O)cc1O	SIAE primary 17 | SIAE confirm 20
COc1cc(S(=O)(=O)NCCN2CCOCC2)ccc1-n1cnnn1	none
COc1ccc(C(=O)Nc2ccc(Nc3ccccc3)cc2)cc1[N+](=O)[O-]	SIAE primary 19 | SIAE confirm inactive
O=C(Nc1ccc(N2CCCCC2)c(Cl)c1)c1ccc(N2CCOCC2)c([N+](=O)[O-])c1	none
Cc1c(C2(O)CCCCC2)[nH]c2cnccc12	SIAE primary 23 | SIAE confirm inactive
